pIC50: −log10 of the molar value. In brackets after ≈: the same amount, converted by molar mass.
Experiments:
Plasmodium falciparum [1] = test: Inhibitory concentration against Plasmodium falciparum W2 infected erythrocytes; type: functional, organism-based
Plasmodium falciparum [2] = test: Minimum inhibitory concentration (IC90) against Plasmodium falciparum K1 infected erythrocytes
Plasmodium falciparum [3] = test: Inhibitory concentration against Plasmodium falciparum D6 infected erythrocytes; type: functional, organism-based
Plasmodium falciparum [4] = test: Inhibitory concentration IC50 against Plasmodium falciparum K1 by [3H]hypoxanthine uptake over 24 hr; type: functional, organism-based
Procedure, shortened: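 K1 strain of P. falciparum (chloroquine- and pyrimethamine-resistant) in infected erythrocyte suspensions at 0.5% initial parasitemia, exposed to drug for 24 h at 37 °C. Read-out is [3H]hypoxanthine incorporation into parasites. IC50 is the concentration giving 50% inhibition relative to untreated controls.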

[5] = In vitro therapeutic index value is the ratio between IC50 values of [J] and [P]; type: cell-based; conditions: human, Jurkat cells; read-out: TI
[6] = molecular target: T1, DNA topoisomerase 2 (Plasmodium falciparum K1) (UniProt P41001); test: Minimum inhibitory concentration required to completely inhibit topoisomerase II activity from Plasmodium falciparum was determined using P4 DNA […] assay
T1 sequence (whole entry): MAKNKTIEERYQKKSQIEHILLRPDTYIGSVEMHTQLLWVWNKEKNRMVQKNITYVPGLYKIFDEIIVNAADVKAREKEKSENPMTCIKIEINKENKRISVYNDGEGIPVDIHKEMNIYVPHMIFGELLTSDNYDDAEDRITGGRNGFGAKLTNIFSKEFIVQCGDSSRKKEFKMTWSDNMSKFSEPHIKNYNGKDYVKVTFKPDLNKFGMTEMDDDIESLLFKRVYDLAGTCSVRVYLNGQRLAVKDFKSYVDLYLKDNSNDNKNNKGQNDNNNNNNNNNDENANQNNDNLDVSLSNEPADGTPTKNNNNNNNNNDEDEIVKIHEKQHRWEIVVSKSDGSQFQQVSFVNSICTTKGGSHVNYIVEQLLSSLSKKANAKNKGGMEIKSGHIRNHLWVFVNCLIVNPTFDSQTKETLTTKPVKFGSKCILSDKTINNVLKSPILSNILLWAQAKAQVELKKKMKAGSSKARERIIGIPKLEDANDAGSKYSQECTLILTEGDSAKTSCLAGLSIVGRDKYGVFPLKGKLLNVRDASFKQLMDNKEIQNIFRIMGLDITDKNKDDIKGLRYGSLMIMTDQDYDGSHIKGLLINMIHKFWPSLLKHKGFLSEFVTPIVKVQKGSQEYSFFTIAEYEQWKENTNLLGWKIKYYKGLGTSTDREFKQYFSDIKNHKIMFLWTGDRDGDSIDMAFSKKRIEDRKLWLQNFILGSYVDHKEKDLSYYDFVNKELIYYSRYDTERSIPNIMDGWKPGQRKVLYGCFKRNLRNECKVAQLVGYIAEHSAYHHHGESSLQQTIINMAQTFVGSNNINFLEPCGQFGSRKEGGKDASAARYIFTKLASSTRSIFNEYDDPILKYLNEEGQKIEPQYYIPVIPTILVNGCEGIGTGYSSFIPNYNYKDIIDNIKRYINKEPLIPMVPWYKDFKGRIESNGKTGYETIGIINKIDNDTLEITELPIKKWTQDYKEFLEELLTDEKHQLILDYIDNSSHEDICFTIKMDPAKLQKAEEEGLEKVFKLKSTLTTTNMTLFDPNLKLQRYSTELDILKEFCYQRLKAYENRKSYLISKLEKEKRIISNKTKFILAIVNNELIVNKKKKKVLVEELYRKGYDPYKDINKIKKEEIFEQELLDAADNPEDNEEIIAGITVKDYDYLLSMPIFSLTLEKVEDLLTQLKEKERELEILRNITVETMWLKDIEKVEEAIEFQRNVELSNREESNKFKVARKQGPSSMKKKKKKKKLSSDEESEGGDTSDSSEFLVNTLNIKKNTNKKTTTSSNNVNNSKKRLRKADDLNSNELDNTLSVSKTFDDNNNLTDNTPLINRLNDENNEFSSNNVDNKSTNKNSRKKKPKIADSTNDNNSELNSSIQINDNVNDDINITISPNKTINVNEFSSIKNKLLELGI

[7] = molecular target: DNA topoisomerase II (Homo sapiens) (UniProt P11388+Q02880); test: Minimum inhibitory concentration required to completely inhibit topoisomerase II activity from jurkat human leukemia cells was determined using P4 DNA unknotting assay
Procedure, shortened: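 Enzyme is a partially purified topoisomerase II extract from midlog Jurkat cells, made by sonication in Tris pH 8/KCl/MgCl2/EGTA buffer with protease inhibitors, then PEG/KCl precipitation. Extract is diluted to a set P4 DNA unknotting activity. Proteinase K method scores unknotting and linearization of phage P4 DNA on 0.7% agarose gels stained with ethidium bromide. MIC is the concentration giving complete inhibition.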

Jurkat = test: Concentration required to reduce growth of human jurkat leukemia cells to 50% of control cultures, determined using a 72 hr continuous exposure; type: functional, cell-based
Procedure, shortened: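 Human Jurkat leukemia cells given continuous drug exposure for 72 h, then counted on a hemocytometer. IC50 is the concentration that cuts cell growth to 50% of untreated controls. Values are means of at least two independent determinations, with variation typically ±15%.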

Plasmodium falciparum [8] = test: (§1) Inhibitory concentration against Plasmodium falciparum K1 infected erythrocytes; type: functional, organism-based
Procedure, shortened: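 Chloroquine- and pyrimethamine-resistant K1 strain in infected erythrocyte suspensions (0.5% initial parasitemia), exposed to drug for 24 h at 37 °C. Read-out: [3H]hypoxanthine incorporation into parasites. IC50 in μM is the concentration that reduces incorporation to 50% of untreated controls.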

Plasmodium falciparum [9] = test: as §1; type: functional
Plasmodium falciparum [10] = test: Minimum inhibitory concentration (IC90) against Plasmodium falciparum K1 infected erythrocytes; remark: listed apart in the source

SMILES	pIC50 (Plasmodium falciparum [1])	IC90 (Plasmodium falciparum [2])	pIC50 (Plasmodium falciparum [3])	pIC50 (Plasmodium falciparum [4])	selectivity ratio [5]	MIC [6]	MIC [7]	pIC50 (Jurkat)	pIC50 (Plasmodium falciparum [8])	IC50 (Plasmodium falciparum [9])	IC90 (Plasmodium falciparum [10])
C=C[C@H]1CN2CC[C@H]1C[C@H]2[C@H](O)c1ccnc2ccc(OC)cc12 [QUININE]	7.00	0.3 µM	7.32	–	–	–	–	–	–	–	–
CS(=O)(=O)Nc1ccc(Nc2c3ccc(N)cc3nc3cc(N)ccc23)cc1	–	–	–	7.52	33	6 µM (≈ 2.36 µg/mL)	10 µM (≈ 3.93 µg/mL)	6.00	–	–	–
COc1ccc2c(Nc3ccc(S(N)(=O)=O)cc3)c3ccc(OC)cc3nc2c1	–	–	–	< 5.00	< 3.2	> 100 µM	> 100 µM	5.51	–	–	–
Nc1ccc(Nc2c3ccc(N)cc3nc3cc(N)ccc23)cc1	7.43	–	7.48	7.60	600	10 µM (≈ 3.15 µg/mL)	20 µM (≈ 6.31 µg/mL)	4.82	7.60	–	–
[N-]=[N+]=Nc1ccc2c(Nc3ccc(C(N)=O)cc3)c3ccc(N=[N+]=[N-])cc3nc2c1	–	–	–	7.22	25	50 µM (≈ 19.8 µg/mL)	> 100 µM	5.82	–	–	–
C[C@@H]1CC[C@H]2[C@@H](C)C(=O)O[C@@H]3O[C@@]4(C)CC[C@@H]1[C@]32OO4 [ARTEMISININ]	7.92	–	7.89	–	–	–	–	–	–	–	–
CCN(CC)CCCC(C)Nc1ccnc2cc(Cl)ccc12 (stereo not given) [CHLOROQUINE]	–	–	–	–	–	–	–	–	–	0.25 µM	–
OC(c1cc(C(F)(F)F)nc2c(C(F)(F)F)cccc12)C1CCCCN1 (stereo not given) [MEFLOQUINE]	–	–	7.77	–	–	–	–	–	–	–	0.07 µM
Nc1ccc2c(=Nc3ccc(S(N)(=O)=O)cc3)c3ccc(N)cc3[nH]c2c1	–	–	–	7.70	1000	6 µM (≈ 2.28 µg/mL)	20 µM (≈ 7.59 µg/mL)	4.70	–	–	–
NC(=O)c1ccc(Nc2c3ccc(N)cc3nc3cc(N)ccc23)cc1	–	–	–	7.15	> 285	6 µM (≈ 2.06 µg/mL)	20 µM (≈ 6.87 µg/mL)	< 4.70	–	–	–
COc1ccc(Nc2c3ccc(N)cc3nc3cc(N)ccc23)cc1	–	–	–	6.82	27	6 µM (≈ 1.98 µg/mL)	20 µM (≈ 6.61 µg/mL)	5.40	–	–	–
COc1ccc2nc3cc(Cl)ccc3c(Nc3cc(CN4CCCC4)c(O)c(CN4CCCC4)c3)c2n1 [PYRONARIDINE]	9.10	–	9.00	8.57	1480	–	–	5.40	–	0.027 µM	–
Nc1ccc2c(Nc3ccc(O)cc3)c3ccc(N)cc3nc2c1	–	–	–	7.30	200	6 µM (≈ 1.9 µg/mL)	20 µM (≈ 6.33 µg/mL)	5.00	–	–	–
CN(C)c1ccc(Nc2c3ccc(N)cc3nc3cc(N)ccc23)cc1	6.93	–	7.20	7.47	176	12.5 µM (≈ 4.29 µg/mL)	20 µM (≈ 6.87 µg/mL)	5.22	7.47	–	–
CN(C)Cc1ccc(Nc2c3ccc(N)cc3nc3cc(N)ccc23)cc1	6.56	–	6.95	7.40	> 500	50 µM (≈ 17.9 µg/mL)	20 µM (≈ 7.15 µg/mL)	< 4.70	7.40	–	–
NS(=O)(=O)c1ccc(Nc2c3ccc(Cl)cc3nc3cc(Cl)ccc23)cc1	–	–	–	< 5.00	–	100 µM (≈ 41.8 µg/mL)	> 100 µM	< 4.70	–	–	–
CNS(=O)(=O)c1ccc(Nc2c3ccc(N)cc3nc3cc(N)ccc23)cc1	–	–	–	7.85	143	25 µM (≈ 9.84 µg/mL)	20 µM (≈ 7.87 µg/mL)	5.70	–	–	–
CN(C)Cc1ccc(Nc2c3ccccc3nc3cc(N)ccc23)cc1	–	–	–	6.60	10	–	–	5.60	–	–	–

— ChEMBL document CHEMBL1127825, “Synthesis and in vitro evaluation of 9-anilino-3,6-diaminoacridines active against a multidrug-resistant strain of the malaria parasite Plasmodium falciparum” (J Med Chem, 1994)
